Tests used:
[1] = target: T1, Angiotensin-converting enzyme (Oryctolagus cuniculus, UniProt P12822); test: In vitro inhibition of angiotensin I converting enzyme in rabbit lung with hippuryl-histidyl-leucine as substrate; format: tissue-based; details: read-out: I50
T1 sequence (P12822 whole entry): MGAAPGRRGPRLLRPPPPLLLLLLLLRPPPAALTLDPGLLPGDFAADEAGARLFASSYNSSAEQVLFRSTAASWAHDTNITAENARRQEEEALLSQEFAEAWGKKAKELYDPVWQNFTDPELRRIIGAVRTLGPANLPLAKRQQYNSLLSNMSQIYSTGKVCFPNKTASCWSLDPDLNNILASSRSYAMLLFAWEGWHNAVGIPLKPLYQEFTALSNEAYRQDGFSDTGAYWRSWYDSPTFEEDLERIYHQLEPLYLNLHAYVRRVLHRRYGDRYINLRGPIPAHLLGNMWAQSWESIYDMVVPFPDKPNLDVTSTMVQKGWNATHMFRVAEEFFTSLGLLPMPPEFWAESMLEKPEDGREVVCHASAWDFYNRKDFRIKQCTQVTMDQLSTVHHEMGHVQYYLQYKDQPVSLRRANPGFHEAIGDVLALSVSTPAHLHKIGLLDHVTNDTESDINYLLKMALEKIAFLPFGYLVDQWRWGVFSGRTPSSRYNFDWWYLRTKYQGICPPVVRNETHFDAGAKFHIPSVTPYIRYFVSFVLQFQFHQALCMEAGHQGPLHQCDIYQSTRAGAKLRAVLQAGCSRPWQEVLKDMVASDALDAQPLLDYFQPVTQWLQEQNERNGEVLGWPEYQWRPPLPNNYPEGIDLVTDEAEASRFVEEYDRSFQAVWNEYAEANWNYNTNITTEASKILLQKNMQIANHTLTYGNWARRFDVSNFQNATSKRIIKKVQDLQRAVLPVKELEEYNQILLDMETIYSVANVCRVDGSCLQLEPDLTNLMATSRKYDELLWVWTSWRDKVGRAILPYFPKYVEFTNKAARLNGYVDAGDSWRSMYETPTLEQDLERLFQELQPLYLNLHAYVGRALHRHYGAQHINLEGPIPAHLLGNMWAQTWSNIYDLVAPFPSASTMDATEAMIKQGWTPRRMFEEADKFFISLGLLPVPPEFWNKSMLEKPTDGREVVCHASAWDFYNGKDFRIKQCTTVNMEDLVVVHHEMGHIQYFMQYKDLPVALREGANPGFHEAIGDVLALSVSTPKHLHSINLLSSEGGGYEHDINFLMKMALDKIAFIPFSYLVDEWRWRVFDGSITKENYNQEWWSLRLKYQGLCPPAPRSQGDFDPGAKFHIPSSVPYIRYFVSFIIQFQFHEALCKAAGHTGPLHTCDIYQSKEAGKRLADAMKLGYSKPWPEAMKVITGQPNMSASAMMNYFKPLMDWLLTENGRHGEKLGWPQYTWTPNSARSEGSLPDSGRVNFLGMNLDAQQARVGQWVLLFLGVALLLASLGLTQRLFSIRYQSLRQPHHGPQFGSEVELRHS
Summary of the method: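 Rabbit lung ACE with synthetic substrate hippurylhistidylleucine; the liberated hippuric acid was quantitated spectrophotometrically. Conditions follow the authors' earlier method.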

Rattus norvegicus [2] = test: In vivo inhibition of angiotensin I induced pressor effect after iv administration in rats; format: functional
Summary of the method: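 Conscious, unrestrained male Sprague-Dawley rats (225-275 g) with aortic and vena caval catheters, recovered at least 2 weeks. […] Compound was given iv in water or 5% NaHCO3 and responses followed up to 70 min. Maximum inhibition was averaged over four rats per dose; ED50 was interpolated from the maximum-inhibition vs dose plot.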

Rattus norvegicus [3] = test: In vivo inhibition angiotensin I induced pressor effect after po administration of 5 umol/kg in rats; format: functional
Summary of the method: (§1)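 Normotensive catheterized male Sprague-Dawley rats (225-275 g), conscious and unrestrained. Compound was given orally at 5.0 µmol/kg in water, 5% NaHCO3 or 1% agar suspension. Angiotensin I (310 ng/kg iv) pressor responses were compared with pre-dose responses for up to 280 min. Maximum percent inhibition is the mean of four animals.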

Rattus norvegicus [4] = test: In vivo inhibition of angiotensin I induced pressor effect after po administration in rats; format: functional
Summary of the method: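 Oral dosing of conscious catheterized male Sprague-Dawley rats (225-275 g) in water, 5% NaHCO3 or 1% agar suspension. Angiotensin I (310 ng/kg iv) pressor responses were followed up to 280 min against pre-dose values, with four rats per dose. ED50 was interpolated from a plot of maximum inhibition vs dose.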

Rattus norvegicus [5] = test: In vivo inhibition angiotensin I induced pressor effect after (5 uML/kg) p.o. administration in rats; format: functional; summary of the method: as §1

SMILES | IC50 [1] [nM] | ED50 (Rattus norvegicus [2]) [µmol/kg] | inhibition in vivo at 5 µmol/kg (Rattus norvegicus [3]) [%] | ED50 (Rattus norvegicus [4]) [µmol/kg] | Inhibition (Rattus norvegicus [5]) [%]
CCCCCP(=O)(O)O[C@@H](CCCCN)C(=O)N1CCC[C@H]1C(=O)O | 27 | 0.071 | 57 |  | 
C[C@H](CP(=O)(O)CCCCc1ccccc1)C(=O)N1CCC[C@H]1C(=O)O | 220 |  |  |  | 
CCCCCCCP(=O)(O)O[C@@H](CCCCN)C(=O)N1CCC[C@H]1C(=O)O | 19 | 0.12 | 75 | 0.62 | 
NCCCC[C@H](OP(=O)(O)CCCCc1ccc(F)cc1)C(=O)N1CCC[C@H]1C(=O)O | 31 | 0.067 | 81 | 0.89 | 
NCCC[C@H](OP(=O)(O)CCCCc1ccccc1)C(=O)N1CCC[C@H]1C(=O)O | 390 | 1 | 28 |  | 
NCCCC[C@H](OP(=O)(O)CCCCc1ccccc1)C(=O)N1CCC[C@H]1C(=O)O [CERONAPRIL] | 36 | 0.063 |  | 0.53 | 90
NCCCCC(CP(=O)(O)CCCCc1ccccc1)C(=O)N1CCC[C@H]1C(=O)O (some centres undefined) | 85 | 0.18 |  | 35 | 
O=C(O)[C@@H]1CCCN1C(=O)[C@H](CCc1ccccc1)OP(=O)(O)CCCCc1ccccc1 | 640 | 29 |  |  | 
NCCCC[C@H](OP(=O)(O)CCc1ccccc1)C(=O)N1CCC[C@H]1C(=O)O | 190 | 0.217 | 65 | 1.39 | 
N=C(N)NCCCCC[C@H](OP(=O)(O)CCCCc1ccccc1)C(=O)N1CCC[C@H]1C(=O)O | 32 | > 1.5 |  |  | 
NCCCC[C@H](NP(=O)(O)CCCCc1ccccc1)C(=O)N1CCC[C@H]1C(=O)O | 9 | 0.022 |  | 2.6 | 
N=C(N)NCCCC[C@H](OP(=O)(O)CCCCc1ccccc1)C(=O)N1CCC[C@H]1C(=O)O | 6.2 | 0.045 | 48 |  | 
N=C(N)NCCC[C@H](OP(=O)(O)CCCCc1ccccc1)C(=O)N1CCC[C@H]1C(=O)O | 19 | 0.12 | 40 |  | 
C[C@H](CS)C(=O)N1CCC[C@H]1C(=O)O [CAPTOPRIL] |  | 0.092 |  | 0.73 | 
CCCCC(C)CP(=O)(O)O[C@@H](CCCCN)C(=O)N1CCC[C@H]1C(=O)O (some centres undefined) | 40 | 0.14 | 68 |  | 
CCCCCCCCP(=O)(O)O[C@@H](CCCCN)C(=O)N1CCC[C@H]1C(=O)O | 38 | 0.091 | 83 | 1.4 | 
CCCCP(=O)(O)O[C@@H](CCCCN)C(=O)N1CCC[C@H]1C(=O)O | 96 | 0.091 | 27 |  | 
CC(=O)NCCC[C@H](OP(=O)(O)CCCCc1ccccc1)C(=O)N1CCC[C@H]1C(=O)O | 42 | 0.25 | 4 |  | 

Source: ChEMBL document CHEMBL1123952, “(Phosphinyloxy)acyl amino acid inhibitors of angiotensin converting enzyme (ACE). 1. Discovery of (S)-1-[6-amino-2-[[hydroxy(4-phenylbutyl)phosphinyl]oxy]-1-oxohexyl]-L -proline a novel orally active inhibitor of ACE” (J Med Chem, 1988)
